In ChEMBL document CHEMBL1153869, “Preparation and antimicrobial behaviour of quaternary ammonium thiol derivatives able to be grafted on metal surfaces” (2009):

Columns and labels:
Pseudomonas aeruginosa [1] = test: Antibacterial activity against Pseudomonas aeruginosa ATCC 9027 after 5 days; assay type: functional; conditions: ATCC 9027, 120 h
Summary of the method: (§1)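 From bacterial MIC plates after 5 days of incubation, the three sub-dose wells showing no growth were streaked onto trypticase soy agar. MLC was the lowest concentration leaving no viable bacteria after subculture on antibiotic-free medium. Three independent experiments were run.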

Staphylococcus aureus [2] = test: Antibacterial activity against Staphylococcus aureus ATCC 6538 after 24 hrs by serial dilution method; assay type: functional; conditions: ATCC 6538, 24 h
Summary of the method: (§2)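 Bacteria were grown overnight on a TSA slant, transferred into M9GY (pH 7.0) and incubated overnight at 30 °C. Third-generation, exponential-phase cells were adjusted to OD660 0.05 (about 5.10⁶–5.10⁷ cfu/mL). Initial solutions in methanol/water 1:1 were serially diluted automatically in microtitre plates. MIC was the lowest concentration with no turbidity after 24 h at 30 °C. Three independent experiments were run.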

Pseudomonas aeruginosa [3] = test: Antibacterial activity against Pseudomonas aeruginosa ATCC 9027 after 24 hrs by serial dilution method; assay type: functional; conditions: ATCC 9027, 24 h; summary of the method: as §2
Staphylococcus aureus [4] = test: Antibacterial activity against Staphylococcus aureus ATCC 6538 after 5 days; assay type: functional; conditions: ATCC 6538, 120 h; summary of the method: as §1
Candida albicans [5] = test: Antifungal activity against Candida albicans ATCC 10231 after 72 hrs by serial dilution method; conditions: ATCC 10231, 72 h
Aspergillus niger [6] = test: Antifungal activity against Aspergillus niger ATCC 6275 after 72 hrs by serial dilution method; conditions: ATCC 6275, 72 h
Aspergillus niger [7] = test: Antifungal activity against Aspergillus niger ATCC 6275 after 7 days; assay type: functional; conditions: ATCC 6275, 168 h
Summary of the method: (§3)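 From fungal MIC plates after 7 days of incubation, the three sub-dose wells showing no growth were streaked onto Sabouraud dextrose agar. MLC was the lowest concentration leaving no viable fungi after subculture on drug-free medium. Three independent experiments were run.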

Candida albicans [8] = test: Antifungal activity against Candida albicans ATCC 10231 after 7 days; assay type: functional; conditions: ATCC 10231, 168 h; summary of the method: as §3

Compound | MLC (Pseudomonas aeruginosa [1]) [µM] | MIC (Staphylococcus aureus [2]) [µM] | MIC (Pseudomonas aeruginosa [3]) [µM] | MLC (Staphylococcus aureus [4]) [µM] | MIC (Candida albicans [5]) [µM] | MIC (Aspergillus niger [6]) [µM] | MLC (Aspergillus niger [7]) [µM] | MLC (Candida albicans [8]) [µM]
CCCCCCCCCC[N+](C)(C)CCCCCCCCCCCS | 309 | 11.6 | 309 | 48 | 31.6 | 31.6 | 48 | > 61.3
C[N+](C)(C)CCCCCCCCCCCS | > 1120 | 56.6 | 557 | 56.6 | 1120 | 56.6 | > 131 | > 1900
CCCCCCCCCCCCCC[N+](C)(C)CCCNC(=O)CCCCCCCCCCS | 599 | 188 | 442 | 188 | > 742 | 56.3 | > 74.2 | > 742
CCCCCCCCCCCC[N+](C)(C)CCCNC(=O)CCCCCCCCCCS | 184 | 18.7 | 184 | 38.2 | > 688 | 47 | > 61.7 | > 688
C[N+](C)(CCCCCCCCCCCS)Cc1ccccc1 | > 1530 | 682 | 1060 | 682 | 472 | 351 | 682 | > 896
CCCCCCCCCCCCCC[N+](C)(C)CCCCCCCCCCCS | > 1520 | 1310 | 1120 | > 1520 | 1520 | 90 | > 124 | > 1520
CCCCCCCCCCCCCC[N+](C)(C)Cc1ccccc1 [MIRISTALKONIUM CHLORIDE] | – | 3.2 | 93 | – | 8.36 | 4.74 | – | –
C[N+](C)(C)CCCNC(=O)CCCCCCCCCCS | > 864 | 105 | 595 | > 395 | > 1070 | 105 | > 395 | > 1070
CCCCCCCCCCCC[N+](C)(C)CCCCCCCCCCCS | 326 | 34.7 | 326 | 73.3 | 39.5 | 67.2 | > 92.2 | > 63.4
C[N+](C)(CCCNC(=O)CCCCCCCCCCS)Cc1ccccc1 | > 1060 | 592 | 980 | 946 | > 1060 | 773 | > 946 | > 1060
CCCCCCCCCC[N+](C)(C)CCCNC(=O)CCCCCCCCCCS | 250 | 17.5 | 171 | 32.5 | > 677 | 44.1 | > 60.7 | > 677
